Test results reported in paper PMC6585844 (Clinical Pharmacology in Drug Development, 2018).
Where “and” joins values, the source holds several entries; their conditions need not be identical. Identical values can stand only once.

How the values were obtained:
Safety/tolerability = format: in vivo, human
Outline: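 Open-label oral dose escalation. Cohorts A–E received 10 doses (1 single, then 9 twice daily). Cohort F (n = 6) took titrated twice-daily doses of 100–800 mg/day on days 1–14, up to 28 doses, and was assessed for safety only. Vital signs were taken at screening, baseline and each study day, with a 12-lead ECG at screening. AEs were recorded when reported.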

[1] = test system: cytochrome P450 (CYP) 2C9; conditions: cited from earlier work
[2] = test system: hypokalemic PP and hyperkalemic PP; conditions: doses from approximately 100 to 200 mg/day, versus placebo; cited from earlier work
[3] = Cohort B (n = 6): 1 × 50 mg then 9 × 50 mg BID
[4] = Cohort C (n = 6): 1 × 100 mg then 9 × 100 mg BID
[5] = Cohort D (n = 6): 1 × 200 mg then 9 × 200 mg BID
[6] = Cohort E (n = 6): 1 × 400 mg then 9 × 400 mg BID
[7] = Cohort F (n = 6): dose titration 50 to 400 mg BID, up to 28 doses

NS(=O)(=O)c1cc(Cl)c(Cl)c(S(N)(=O)=O)c1 [dichlorphenamide]
Subjects discontinuing due to TEAE (Safety/tolerability; [3]): 0 n (%)
Subjects reporting at least 1 TEAE (Safety/tolerability; [3]): 1 (16.7) n (%)
Subjects reporting at least 1 serious TEAE (Safety/tolerability; [3]): 0 n (%)
Total TEAEs reported (Safety/tolerability; [3]): 3
Treatment‐related AEs reported (Safety/tolerability; [3]): 2
Blood potassium decreased, TEAE of any severity, subjects (Safety/tolerability; [4]): 1 (16.7)
Dizziness, TEAE of any severity, subjects (Safety/tolerability; [4]): 0
Dysgeusia, TEAE of any severity, subjects (Safety/tolerability; [4]): 0
Dyspnea, TEAE of any severity, subjects (Safety/tolerability; [4]): 0
Oral paresthesia, TEAE of any severity, subjects (Safety/tolerability; [4]): 0
Paresthesia, TEAE of any severity, subjects (Safety/tolerability; [4]): 2 (33.3)
Subjects discontinuing due to TEAE (Safety/tolerability; [4]): 0 n (%)
Subjects reporting at least 1 TEAE (Safety/tolerability; [4]): 4 (66.7) n (%)
Subjects reporting at least 1 serious TEAE (Safety/tolerability; [4]): 0 n (%)
Total TEAEs reported (Safety/tolerability; [4]): 16
Treatment‐related AEs reported (Safety/tolerability; [4]): 14
Blood potassium decreased, TEAE of any severity, subjects (Safety/tolerability; [5]): 0
Dizziness, TEAE of any severity, subjects (Safety/tolerability; [5]): 4 (66.7)
Dysgeusia, TEAE of any severity, subjects (Safety/tolerability; [5]): 3 (50.0)
Dyspnea, TEAE of any severity, subjects (Safety/tolerability; [5]): 3 (50.0)
Oral paresthesia, TEAE of any severity, subjects (Safety/tolerability; [5]): 1 (16.7)
Paresthesia, TEAE of any severity, subjects (Safety/tolerability; [5]): 2 (33.3)
Subjects discontinuing due to TEAE (Safety/tolerability; [5]): 1 n (%) and 1 (16.7) n (%)
Subjects reporting at least 1 TEAE (Safety/tolerability; [5]): 6 (100) n (%)
Subjects reporting at least 1 serious TEAE (Safety/tolerability; [5]): 0 n (%)
Total TEAEs reported (Safety/tolerability; [5]): 36
Treatment‐related AEs reported (Safety/tolerability; [5]): 33
Blood potassium decreased, TEAE of any severity, subjects (Safety/tolerability; [6]): 1 (16.7)
Dizziness, TEAE of any severity, subjects (Safety/tolerability; [6]): 3 (50.0)
Dysgeusia, TEAE of any severity, subjects (Safety/tolerability; [6]): 1 (16.7)
Dyspnea, TEAE of any severity, subjects (Safety/tolerability; [6]): 1 (16.7)
Oral paresthesia, TEAE of any severity, subjects (Safety/tolerability; [6]): 1 (16.7)
Paresthesia, TEAE of any severity, subjects (Safety/tolerability; [6]): 4 (66.7)
Subjects discontinuing due to TEAE (Safety/tolerability; [6]): 3 n (%) and 3 (50.0) n (%)
Subjects reporting at least 1 TEAE (Safety/tolerability; [6]): 6 (100) n (%)
Subjects reporting at least 1 moderate TEAE (Safety/tolerability; [6]): 1 (16.7) n (%)
Subjects reporting at least 1 serious TEAE (Safety/tolerability; [6]): 0 n (%)
Total TEAEs reported (Safety/tolerability; [6]): 42
Treatment‐related AEs reported (Safety/tolerability; [6]): 39
Dizziness, TEAE of any severity, subjects (Safety/tolerability; [7]): 0
Dysgeusia, TEAE of any severity, subjects (Safety/tolerability; [7]): 0
Dyspnea, TEAE of any severity, subjects (Safety/tolerability; [7]): 1 (16.7)
Oral paresthesia, TEAE of any severity, subjects (Safety/tolerability; [7]): 0
Paresthesia, TEAE of any severity, subjects (Safety/tolerability; [7]): 2 (33.3)
Subjects discontinuing due to TEAE (Safety/tolerability; [7]): 6 n (%) and 6 (100) n (%)
Subjects reporting at least 1 TEAE (Safety/tolerability; [7]): 6 (100) n (%)
Subjects reporting at least 1 moderate TEAE (Safety/tolerability; [7]): 2 (33.3) n (%)
Subjects reporting at least 1 serious TEAE (Safety/tolerability; [7]): 1 (16.7) n (%)
Total TEAEs reported (Safety/tolerability; [7]): 50
Treatment‐related AEs reported (Safety/tolerability; [7]): 40
TEAEs reported as moderate (Safety/tolerability; all cohorts): 7
Dizziness, number of subjects (Safety/tolerability; all cohorts (N = 36)): 7 subjects
Paresthesia (including oral), number of subjects (Safety/tolerability; all cohorts (N = 36)): 12 subjects
Subjects reporting at least 1 TEAE in gastrointestinal system organ class (Safety/tolerability; all cohorts (N = 36)): 28%
Subjects reporting at least 1 TEAE in nervous system organ class (Safety/tolerability; all cohorts (N = 36)): 50%
Subjects withdrawn/discontinued due to AEs (Safety/tolerability; all cohorts, 36 enrolled): 10 subjects
Changes in vital signs or ECG findings (Safety/tolerability; any subject): No clinically relevant changes
Serum potassium, clinically significant reduction in 1 subject (Safety/tolerability; cohort C, poststudy): 2.8 mmol/L
Serious TEAE of rash requiring brief hospitalization, subjects (Safety/tolerability; cohort F): 1 subject
Subjects with below‐normal serum potassium (Safety/tolerability; cohort F): 5 of 6
Discontinuations to which hypokalemia contributed (Safety/tolerability; cohort F (all 800 mg/day)): 5 of 6
Serum potassium, lowest recorded value (Safety/tolerability; cohort F, multiple study time points): 2.8 mmol/L
Subjects with clinically significant reductions in serum potassium (Safety/tolerability; cohorts A through E, poststudy): 2 subjects
Subjects with at least one mild‐to‐moderate AE (Safety/tolerability; cohorts D, E, and F): 100%
Effect on CYP2C9‐mediated 7‐methoxy‐4‐(trifluoromethyl)coumarin (MFC) metabolism [1]: relatively weak activator
Frequency and severity of attacks in primary periodic paralysis [2]: significant reduction
